In ChEMBL document CHEMBL4813946, “Discovery of novel 4-azaaryl-N-phenylpyrimidin-2-amine derivatives as potent and selective FLT3 inhibitors for acute myeloid leukaemia with FLT3 mutations” (Eur J Med Chem, 2021):
Activity calls are given as the source filed them. No cut-off for these calls is given here.

Legend:
U-937 [1] = assay: Antiproliferative activity against human U-937 cells harboring wild type/low FLT3 assessed as reduction in cell viability after 72 hrs by resazurin assay; format: functional
Method in brief: (§1)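 Cells seeded and pre-incubated 24 h at 37 °C, 5% CO2, then given a five-fold dilution series of compound (from 10 mM DMSO stock) in medium, in triplicate. Resazurin added after 72 h exposure, 4 h in dark at 37 °C. Fluorescence read at 570/585 nm, normalised to DMSO vehicle. GI50 by non-linear regression; mean ± SD of at least two replicates.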

U-937 [2] = assay: Induction of apoptosis in human U937 cells assessed as viable cells at 5 x GI50 concentration incubated for 24 hrs by annexin V-FITC and propidium iodide staining based flow cytometry (reference value: 86.80 %); format: functional
MV4-11 [3] = assay: Induction of apoptosis in human MV4-11 cells assessed as necrotic cells at 10 x GI50 concentration incubated for 48 hrs by annexin V-FITC and propidium iodide staining based flow cytometry (reference value: 0.45 %); format: functional
[4] = target: Receptor-type tyrosine-protein kinase FLT3 (Homo sapiens) (UniProt P36888); assay: Inhibition of FLT3-mediated signalling pathway in human MV4-11 cells assessed as inhibition of AKT phosphorylation upto 20 x GI50 concentration incubated for 6 hrs by western blot analysis; format: cell-based
Method in brief: (§2)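 Cells lysed in phosphate lysis buffer with protease inhibitors and protein quantified. Western blots probed phospho and total STAT5, AKT, ERK, S6RP and eIF4E, plus full-length and cleaved PARP and caspase-3, with β-actin as loading control. At least two independent experiments.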

[5] = target: Receptor-type tyrosine-protein kinase FLT3 (Homo sapiens, UniProt P36888, D835Y); assay: Inhibition of FLT3 D835Y mutant (unknown origin) incubated for 120 mins by ADP-glo based luminescence assay
[6] = Antiproliferative activity against human MOLM-13 cells harboring FLT3-ITD mutant assessed as reduction in cell viability after 72 hrs by resazurin assay; format: functional; conditions: MOLM-13, 72 h; method in brief: as §1
U-937 [7] = assay: Induction of apoptosis in human U937 cells assessed as necrotic cells at 20 x GI50 concentration incubated for 24 hrs by annexin V-FITC and propidium iodide staining based flow cytometry (reference value: 10.30 %); format: functional
MV4-11 [8] = assay: Induction of apoptosis in human MV4-11 cells assessed as late apoptotic cells at 5 x GI50 concentration incubated for 48 hrs by annexin V-FITC and propidium iodide staining based flow cytometry (reference value: 6.59 %); format: functional
U-937 [9] = assay: Induction of apoptosis in human U937 cells assessed as necrotic cells at 1 x GI50 concentration incubated for 48 hrs by annexin V-FITC staining based flow cytometry (reference value: 1.16 %); format: functional
THP-1 = assay: Antiproliferative activity against human THP-1 cells harboring wild type FLT3 assessed as reduction in cell viability after 72 hrs by resazurin assay; format: functional; method in brief: as §1
U-937 [10] = assay: Induction of apoptosis in human U937 cells assessed as late apoptotic cells at 5 x GI50 concentration incubated for 48 hrs by annexin V-FITC staining based flow cytometry (Rvb =9.82 %); format: functional
MV4-11 [11] = assay: Induction of apoptosis in human MV4-11 cells assessed as necrotic cells at 5 x GI50 concentration incubated for 24 hrs by annexin V-FITC and propidium iodide staining based flow cytometry (reference value: 0.75 %); format: functional
[12] = target: Cyclin-dependent kinase 1/cyclin B1 (Homo sapiens, UniProt P06493); assay: Inhibition of CDK1/cyclin B (unknown origin) using histone 1 protein substrate incubated for 120 mins measured after 40 mins incubation under dark by ADP-glo based luminescence assay; format: protein-complex assay
Cyclin-dependent kinase 1/cyclin B1, sequence (P06493 whole entry): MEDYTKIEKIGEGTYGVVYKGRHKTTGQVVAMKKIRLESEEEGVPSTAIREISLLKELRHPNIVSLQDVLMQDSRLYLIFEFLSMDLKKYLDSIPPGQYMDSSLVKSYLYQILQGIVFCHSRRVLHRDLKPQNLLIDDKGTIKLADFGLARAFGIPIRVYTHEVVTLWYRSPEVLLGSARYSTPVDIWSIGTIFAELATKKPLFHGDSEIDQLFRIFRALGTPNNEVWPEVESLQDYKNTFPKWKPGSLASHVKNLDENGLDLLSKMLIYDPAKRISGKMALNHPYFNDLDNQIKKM
Cyclin-dependent kinase 1/cyclin B1, sequence (P14635 whole entry, further chain): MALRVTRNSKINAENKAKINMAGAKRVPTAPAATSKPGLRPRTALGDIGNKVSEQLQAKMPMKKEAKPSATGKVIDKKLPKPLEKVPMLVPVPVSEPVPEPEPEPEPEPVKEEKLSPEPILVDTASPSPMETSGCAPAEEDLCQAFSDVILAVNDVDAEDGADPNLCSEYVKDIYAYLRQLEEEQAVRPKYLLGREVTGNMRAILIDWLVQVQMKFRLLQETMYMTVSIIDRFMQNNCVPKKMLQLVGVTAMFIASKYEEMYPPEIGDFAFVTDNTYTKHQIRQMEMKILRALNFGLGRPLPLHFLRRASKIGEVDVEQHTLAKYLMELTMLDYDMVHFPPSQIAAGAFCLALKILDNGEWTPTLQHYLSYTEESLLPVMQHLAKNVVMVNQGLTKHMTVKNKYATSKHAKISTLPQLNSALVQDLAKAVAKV
Method in brief: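 In-house ADP-Glo assay with 2 mM DMSO stocks. Kinases were CDK1/cyclin B at 1 nM, CDK2/cyclin E1 at 10 nM and CDK7/cyclin H/MAT1 at 40 nM. Substrate was histone 1 for CDK1 and CDK2, and a RNA pol II CTD peptide for CDK7. Compound at 8–10 concentrations, 1:3 serial, final DMSO 0.5%. Reactions ran 60–120 min at room temperature, then ADP-Glo reagent 40 min in the dark, then detection reagent 40 min, read by luminescence. Ki was derived from IC50 by Cheng-Prusoff.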

[13] = target: Receptor-type tyrosine-protein kinase FLT3 (Homo sapiens) (UniProt P36888); assay: Inhibition of FLT3-mediated signalling pathway in human MV4-11 cells assessed as inhibition of STAT5 phosphorylation upto 20 x GI50 concentration incubated for 6 hrs by western blot analysis; format: cell-based; method in brief: as §2
U-937 [14] = assay: Induction of apoptosis in human U937 cells assessed as viable cells at 20 x GI50 concentration incubated for 24 hrs by annexin V-FITC and propidium iodide staining based flow cytometry (reference value: 85.68 %); format: functional
U-937 [15] = assay: Induction of apoptosis in human U937 cells assessed as viable cells at 10 x GI50 concentration incubated for 48 hrs by annexin V-FITC staining based flow cytometry (reference value: 86.25 %); format: functional
U-937 [16] = assay: Induction of apoptosis in human U937 cells assessed as early apoptotic cells at 1 x GI50 concentration incubated for 24 hrs by annexin V-FITC and propidium iodide staining based flow cytometry (Rvb =1.81 %); format: functional
[17] = target: Receptor-type tyrosine-protein kinase FLT3 (Homo sapiens, UniProt P36888, F594-R595INSR); assay: Inhibition of FLT3 F594_R595insR mutant (unknown origin) incubated for 120 mins by ADP-glo based luminescence assay
K562 = assay: Antiproliferative activity against human K562 cells harboring FLT3 knockout gene assessed as reduction in cell viability after 72 hrs by resazurin assay; format: functional; method in brief: as §1
[18] = Inhibition of FLT3 ITD-NPOS mutant (unknown origin) incubated for 120 mins by ADP-glo based luminescence assay; set-up: species or system Homo sapiens
MV4-11 [19] = assay: Induction of apoptosis in human MV4-11 cells assessed as late apoptotic cells at 20 x GI50 concentration incubated for 24 hrs by annexin V-FITC and propidium iodide staining based flow cytometry (reference value: 12.45 %); format: functional
[20] = Inhibition of FLT3 ITD-W51 mutant (unknown origin) incubated for 120 mins by ADP-glo based luminescence assay; set-up: species or system Homo sapiens
MV4-11 [21] = assay: Antiproliferative activity against human MV4-11 cells harboring FLT3-ITD mutant assessed as reduction in cell viability after 72 hrs by resazurin assay; format: functional; method in brief: as §1
MV4-11 [22] = assay: Induction of apoptosis in human MV4-11 cells assessed as necrotic cells at 1 x GI50 concentration incubated for 24 hrs by annexin V-FITC and propidium iodide staining based flow cytometry (reference value: 0.75 %); format: functional
MV4-11 [23] = assay: Induction of apoptosis in human MV4-11 cells assessed as viable cells at 20 x GI50 concentration incubated for 48 hrs by annexin V-FITC and propidium iodide staining based flow cytometry (reference value: 91.87 %); format: functional
U-937 [24] = assay: Induction of apoptosis in human U937 cells assessed as early apoptotic cells at 20 x GI50 concentration incubated for 48 hrs by annexin V-FITC staining based flow cytometry (reference value: 2.78 %); format: functional
MV4-11 [25] = assay: Induction of apoptosis in human MV4-11 cells assessed as late apoptotic cells at 20 x GI50 concentration incubated for 48 hrs by annexin V-FITC and propidium iodide staining based flow cytometry (reference value: […] %); format: functional
[26] = target: Receptor-type tyrosine-protein kinase FLT3 (Homo sapiens) (UniProt P36888); assay: Inhibition of FLT3-mediated signalling pathway in human MV4-11 cells assessed as increase in cleaved PARP expression upto 20 x GI50 concentration incubated for 6 hrs by western blot analysis; format: cell-based; method in brief: as §2

GI50 (U-937 [1]): > 10000 nM | inhibition [4]: Active | Ki [5]: 47 nM | GI50 (THP-1): 7720 nM | Ki [12]: > 5000 nM | inhibition [13]: Active | Ki [17]: 54 nM | GI50 (K562): > 10000 nM | Ki [18]: 262 nM | Ki [20]: 84 nM | GI50 (MV4-11 [21]): 74 nM | Activity [26]: Active
Structure (SMILES): CC(=O)N1CCN(c2ccc(Nc3nccc(-c4cn(C)c5ncccc45)n3)cc2)CC1
Activity (U-937 [2]): 86.36% | Activity (MV4-11 [3]): 1.48% | GI50 [6]: 23 nM | Activity (U-937 [7]): 10.43% | Activity (MV4-11 [8]): 9.25% | Activity (U-937 [9]): 1.4% | Activity (U-937 [10]): 8.16% | Activity (MV4-11 [11]): 1.86% | Activity (U-937 [14]): 85.3% | Activity (U-937 [15]): 83.36% | Activity (U-937 [16]): 2.41% | Activity (MV4-11 [19]): 2.03% | Activity (MV4-11 [22]): 1.74% | Activity (MV4-11 [23]): 64.18% | Activity (U-937 [24]): 3.44% | Activity (MV4-11 [25]): 1.56%
